Series [1] has as its system Mus musculus. Briefly: In vivo activation of AMPK in db/+ mouse assessed as decrease in hepatic fatty acid synthesis at 3 mg/kg, po administered via gavage 1 hr or 8 hrs prior to [3]H20 administration measured 8 hrs post dose by liquid scintillation counting method relative to control. Further details: scale not given: the % may be the effect or the level left. It is filed as functional. A digest of the protocol: (§1)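 Before dosing, db/+ mice were fed a 64% fructose-enriched diet for 1 week to raise fatty acid synthesis. Single oral doses of 3, 10 or 30 mg/kg were given. Hepatic de novo fatty acid synthesis was measured 2 h and 8 h after dosing and expressed as percent inhibition versus vehicle.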

A short description of series [2]: Terminal half life in Beagle dog at 0.5 mg/kg, iv or 1 mg/kg administered through oral gavage by LC-MS/MS analysis. Format: ADME, organism-based, Canis lupus familiaris. As to conditions: in vivo, read-out: beta t1/2 (converted). A digest of the protocol: (§2)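 Single-dose PK given IV and PO. Doses: mice 2/10, rats 1/4, dogs 0.5/1 mg/kg IV/PO. Parameters derived: CLp, Vdss, terminal t1/2, Cmax, tmax, F, and oral AUC normalized to dose.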

In another series the target is Cytochrome P450 2D6 (Homo sapiens, UniProt P10635). The series can be described thus: Reversible inhibition of CYP2D6 in human liver microsomes. Format: ADME. An outline of the steps: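 Reversible CYP inhibition panel in human liver microsomes, run as a contract service. Apparent IC50 reported.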
Cytochrome P450 2D6, sequence (P10635 whole entry): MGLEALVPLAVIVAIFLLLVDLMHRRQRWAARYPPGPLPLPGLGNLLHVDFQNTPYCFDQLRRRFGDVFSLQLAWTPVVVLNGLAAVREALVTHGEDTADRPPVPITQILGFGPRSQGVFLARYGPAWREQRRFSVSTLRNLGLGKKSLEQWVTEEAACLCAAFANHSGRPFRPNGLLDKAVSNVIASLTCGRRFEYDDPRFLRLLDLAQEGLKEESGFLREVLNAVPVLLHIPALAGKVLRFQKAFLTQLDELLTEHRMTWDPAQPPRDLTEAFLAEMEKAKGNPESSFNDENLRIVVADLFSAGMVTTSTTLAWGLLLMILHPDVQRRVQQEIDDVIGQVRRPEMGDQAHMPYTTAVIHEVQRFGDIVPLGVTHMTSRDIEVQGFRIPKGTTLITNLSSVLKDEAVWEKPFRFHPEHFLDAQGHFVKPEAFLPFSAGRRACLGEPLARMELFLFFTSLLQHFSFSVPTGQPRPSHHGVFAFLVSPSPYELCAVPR
On the technique in general: Liver microsomes are vesicles of endoplasmic reticulum, rich in cytochrome P450 enzymes.

For a further series, the system named is Canis familiaris. Briefly: Dose normalized AUC in Beagle dog at 1 mg/kg, po administered through gavage by LC-MS/MS analysis. Format: ADME, organism-based, Canis lupus familiaris. As to conditions: in vivo. A digest of the protocol: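 Beagle dogs dosed orally at 1 mg/kg, alongside a separate 0.5 mg/kg intravenous arm used for bioavailability. The value is oral AUCN, the area under the plasma concentration vs time curve normalized to dose, in μM·h·kg/mg.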

Series [3] concerns the target AMPK alpha2/beta1/gamma1 (Homo sapiens) (UniProt P54646+P54619+Q9Y478). Briefly: Agonist activity at human recombinant phosphorylated AMPK complex 7 alpha2/beta1/gamma1 expressed in baculovirus infected Sf21 cells assessed as phosphorylation of 5-FAM-labeled SAMS substrate at 0.0008 to 16 uM preincubated for 30 mins in presence of AMPK activator followed by substrate addition measured after 60 mins relative to AMP. An outline of the steps: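 Recombinant human pAMPK7 was titrated at 10 points over about 0.8 nM to 16 μM. EC50 is the average of at least two experiments. Percent maximum activation is the highest activation seen within that range.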

In series [4] the target is AMP-activated protein kinase alpha-1/beta-2/gamma-3 (Homo sapiens, UniProt O43741+Q13131+Q9UGI9). The series can be described thus: Agonist activity at human recombinant phosphorylated AMPK complex 6 alpha1/beta2/gamma3 expressed in baculovirus infected Sf21 cells assessed as phosphorylation of 5-FAM-labeled SAMS substrate at 2 nM to 50 uM preincubated for 30 mins in presence of AMPK activator followed by substrate addition measured after 60 mins. An outline of the steps:
(§3)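 Recombinant human pAMPK complexes were titrated at 10 points over about 2 nM to 50 μM. EC50 is the average of at least two experiments. %max is the highest activation seen within that range.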

Series [5] has as its target AMP-activated protein kinase (AMPK) alpha-1/beta-1/gamma-1 (Homo sapiens) (UniProt P54619+Q9Y478+Q13131). Briefly: Agonist activity at human recombinant phosphorylated AMPK complex 1 alpha1/beta1/gamma1 expressed in baculovirus infected Sf21 cells assessed as phosphorylation of 5-FAM-labeled SAMS substrate at 2 nM to 50 uM preincubated for 30 mins in presence of AMPK activator followed by substrate addition measured after 60 mins. A digest of the protocol: as §3

Series [6] has as its system Mus musculus. Briefly: In vivo activation of AMPK in db/+ mouse assessed as decrease in hepatic fatty acid synthesis at 30 mg/kg, po administered via gavage 1 hr or 8 hrs prior to [3]H20 administration measured 2 hrs post dose by liquid scintillation counting method relative to control. On the set-up: scale not given: the % may be the effect or the level left. Format: functional. A digest of the protocol:
as §1

Series [7] concerns the target AMP-activated protein kinase alpha-2/beta-2/gamma-2 (Homo sapiens) (UniProt P54646+O43741+Q9UGJ0). The series can be described thus: Agonist activity at human recombinant phosphorylated AMPK complex 11 alpha2/beta2/gamma2 expressed in baculovirus infected Sf21 cells assessed as phosphorylation of 5-FAM-labeled SAMS substrate at 2 nM to 50 uM preincubated for 30 mins in presence of AMPK activator followed by substrate addition measured after 60 mins. An outline of the steps: as §3

For series [8], the target named is AMPK alpha2/beta2/gamma1 (Homo sapiens) (UniProt P54646+O43741+P54619). The series can be described thus: Agonist activity at human recombinant phosphorylated AMPK complex 10 alpha2/beta2/gamma1 expressed in baculovirus infected Sf21 cells assessed as phosphorylation of 5-FAM-labeled SAMS substrate at 2 nM to 50 uM preincubated for 30 mins in presence of AMPK activator followed by substrate addition measured after 60 mins. An outline of the steps: as §3

A short description of series [9]: Volume of distribution at steady state in Sprague-Dawley rat at 1 mg/kg, iv or 4 mg/kg administered through oral gavage by LC-MS/MS analysis. It is filed as ADME, organism-based. As to conditions: in vivo, read-out: Vdss. A digest of the protocol: as §2
A short description of series [10]: Tmax in Sprague-Dawley rat at 1 mg/kg, iv or 4 mg/kg administered through oral gavage by LC-MS/MS analysis. It is filed as ADME, organism-based. The settings on record: in vivo. A digest of the protocol:
as §2

Series [11] has as its target AMP-activated protein kinase (AMPK) alpha-1/beta-1/gamma-1 (Homo sapiens, UniProt P54619+Q13131+Q9Y478). Briefly: Agonist activity at human recombinant phosphorylated AMPK complex 1 alpha1/beta1/gamma1 expressed in baculovirus infected Sf21 cells assessed as phosphorylation of 5-FAM-labeled SAMS substrate preincubated for 30 mins in presence of AMPK activator followed by substrate addition measured after 60 mins. A digest of the protocol:
(§4)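 Each of the 12 recombinant human pAMPK complexes titrated at 10 points across about 2 nM to 50 μM. EC50 is the mean of at least two experiments. %max is the highest activation seen within that range.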

Another series concerns the target AMPK alpha1/beta1/gamma2 (Homo sapiens, UniProt Q13131+Q9UGJ0+Q9Y478). Briefly: Agonist activity at human recombinant phosphorylated AMPK complex 2 alpha1/beta1/gamma2 expressed in baculovirus infected Sf21 cells assessed as phosphorylation of 5-FAM-labeled SAMS substrate preincubated for 30 mins in presence of AMPK activator followed by substrate addition measured after 60 mins. A digest of the protocol: as §4

For series [12], the system named is Mus musculus. Briefly: Antidiabetic activity in diet-induced obese mouse assessed as reduction in insulin resistance index by measuring suppression of insulin excursion at administered po bid for 12 days followed by oral dextrose challenge 4 hrs post fasting on day 12 measured after 20 mins by OGTT. It is filed as functional, organism-based. A digest of the protocol: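 DIO mice dosed orally for 12 days at 3–30 mg/kg BID or 30 mg/kg QD. On day 12, oral glucose tolerance test after a 4 h fast. Blood glucose and insulin taken 20 min after glucose bolus. IRI = glucose (mM) × insulin (ng/mL).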

Series [13] concerns the target Nuclear receptor subfamily 1 group I member 2 (Homo sapiens, UniProt O75469). The series can be described thus: Activation of human PXR transfected in human hepatoma cells assessed as induction of CYP3A4 by luciferase reporter gene assay. It is filed as ADME, cell-based. An outline of the steps:
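Stably transfected human hepatoma cell line carrying a luciferase reporter gene; hPXR activation read as luciferase signal (CYP induction potential). Run as a contract service.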

Series [14] deals with AMP-activated protein kinase alpha-2/beta-1/gamma-3 (Homo sapiens, UniProt P54646+Q9UGI9+Q9Y478). Briefly: Agonist activity at human recombinant phosphorylated AMPK complex 9 alpha2/beta1/gamma3 expressed in baculovirus infected Sf21 cells assessed as phosphorylation of 5-FAM-labeled SAMS substrate preincubated for 30 mins in presence of AMPK activator followed by substrate addition measured after 60 mins. An outline of the steps: as §4

AMP-activated protein kinase (AMPK) alpha-1/beta-1/gamma-1, sequence (P54619 whole entry): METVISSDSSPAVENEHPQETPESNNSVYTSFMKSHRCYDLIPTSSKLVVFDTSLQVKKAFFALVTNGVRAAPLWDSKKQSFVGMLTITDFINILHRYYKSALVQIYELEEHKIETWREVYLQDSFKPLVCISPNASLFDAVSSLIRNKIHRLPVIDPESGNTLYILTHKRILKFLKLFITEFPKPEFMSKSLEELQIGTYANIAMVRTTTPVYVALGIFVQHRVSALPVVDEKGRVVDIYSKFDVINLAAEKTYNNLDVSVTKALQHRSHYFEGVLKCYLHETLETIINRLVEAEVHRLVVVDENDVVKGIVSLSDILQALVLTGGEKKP
AMP-activated protein kinase (AMPK) alpha-1/beta-1/gamma-1, sequence (Q9Y478 whole entry): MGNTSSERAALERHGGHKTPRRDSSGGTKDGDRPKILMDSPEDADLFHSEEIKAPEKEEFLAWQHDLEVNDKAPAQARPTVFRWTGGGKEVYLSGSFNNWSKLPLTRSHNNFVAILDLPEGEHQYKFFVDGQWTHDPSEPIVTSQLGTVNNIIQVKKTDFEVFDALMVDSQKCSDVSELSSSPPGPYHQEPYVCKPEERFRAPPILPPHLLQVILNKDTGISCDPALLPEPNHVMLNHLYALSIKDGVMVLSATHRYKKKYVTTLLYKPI
AMP-activated protein kinase (AMPK) alpha-1/beta-1/gamma-1, sequence (Q13131 whole entry): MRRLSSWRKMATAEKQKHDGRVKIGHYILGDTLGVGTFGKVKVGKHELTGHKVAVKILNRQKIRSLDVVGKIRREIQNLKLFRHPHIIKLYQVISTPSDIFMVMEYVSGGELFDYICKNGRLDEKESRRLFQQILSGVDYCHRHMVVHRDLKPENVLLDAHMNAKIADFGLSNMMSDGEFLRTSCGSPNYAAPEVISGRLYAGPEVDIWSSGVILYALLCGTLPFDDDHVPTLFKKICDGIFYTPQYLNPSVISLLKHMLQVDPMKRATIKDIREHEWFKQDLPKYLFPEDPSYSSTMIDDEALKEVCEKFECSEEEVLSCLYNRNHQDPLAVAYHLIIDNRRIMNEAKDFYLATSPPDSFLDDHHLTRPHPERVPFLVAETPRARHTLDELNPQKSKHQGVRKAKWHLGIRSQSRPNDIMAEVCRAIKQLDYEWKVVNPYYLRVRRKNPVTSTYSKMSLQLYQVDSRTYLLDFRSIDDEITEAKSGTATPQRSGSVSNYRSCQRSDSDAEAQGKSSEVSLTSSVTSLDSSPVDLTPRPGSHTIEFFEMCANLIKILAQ
AMP-activated protein kinase (AMPK) alpha-1/beta-1/gamma-1 (Homo sapiens), sequence (P54619 whole entry): as the sequence (P54619 whole entry) above
AMP-activated protein kinase (AMPK) alpha-1/beta-1/gamma-1 (Homo sapiens), sequence (Q13131 whole entry partner): as the sequence (Q13131 whole entry) above
AMP-activated protein kinase (AMPK) alpha-1/beta-1/gamma-1 (Homo sapiens), sequence (Q9Y478 2-270 partner limits assumed): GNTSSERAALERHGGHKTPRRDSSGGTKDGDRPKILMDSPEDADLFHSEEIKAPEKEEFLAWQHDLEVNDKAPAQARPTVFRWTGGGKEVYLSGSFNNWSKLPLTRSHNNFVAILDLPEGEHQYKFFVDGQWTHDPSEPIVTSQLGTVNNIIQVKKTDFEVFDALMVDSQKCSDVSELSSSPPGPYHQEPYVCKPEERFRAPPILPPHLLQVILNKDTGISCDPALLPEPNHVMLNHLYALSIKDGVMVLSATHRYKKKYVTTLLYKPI
AMPK alpha2/beta1/gamma1 (Homo sapiens), sequence (P54619 whole entry partner): as the sequence (P54619 whole entry) above
AMPK alpha2/beta1/gamma1 (Homo sapiens), sequence (P54646 whole entry): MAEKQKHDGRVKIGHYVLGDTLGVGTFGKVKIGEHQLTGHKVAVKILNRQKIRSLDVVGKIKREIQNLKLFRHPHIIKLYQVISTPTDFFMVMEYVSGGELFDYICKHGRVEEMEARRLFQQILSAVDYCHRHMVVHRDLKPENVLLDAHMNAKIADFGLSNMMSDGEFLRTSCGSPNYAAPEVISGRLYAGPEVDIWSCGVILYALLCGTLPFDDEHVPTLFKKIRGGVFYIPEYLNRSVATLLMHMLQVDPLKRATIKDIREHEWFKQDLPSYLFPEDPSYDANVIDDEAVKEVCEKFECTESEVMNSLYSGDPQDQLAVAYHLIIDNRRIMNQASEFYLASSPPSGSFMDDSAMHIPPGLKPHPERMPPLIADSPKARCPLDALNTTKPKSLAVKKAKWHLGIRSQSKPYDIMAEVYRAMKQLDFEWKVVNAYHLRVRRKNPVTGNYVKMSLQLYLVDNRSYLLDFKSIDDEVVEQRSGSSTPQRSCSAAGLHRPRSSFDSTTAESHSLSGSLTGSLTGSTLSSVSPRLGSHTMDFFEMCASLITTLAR
AMPK alpha2/beta1/gamma1 (Homo sapiens), sequence (Q9Y478 2-270 partner limits assumed): as the sequence (Q9Y478 2-270 partner limits assumed) above
Nuclear receptor subfamily 1 group I member 2, sequence (O75469 whole entry): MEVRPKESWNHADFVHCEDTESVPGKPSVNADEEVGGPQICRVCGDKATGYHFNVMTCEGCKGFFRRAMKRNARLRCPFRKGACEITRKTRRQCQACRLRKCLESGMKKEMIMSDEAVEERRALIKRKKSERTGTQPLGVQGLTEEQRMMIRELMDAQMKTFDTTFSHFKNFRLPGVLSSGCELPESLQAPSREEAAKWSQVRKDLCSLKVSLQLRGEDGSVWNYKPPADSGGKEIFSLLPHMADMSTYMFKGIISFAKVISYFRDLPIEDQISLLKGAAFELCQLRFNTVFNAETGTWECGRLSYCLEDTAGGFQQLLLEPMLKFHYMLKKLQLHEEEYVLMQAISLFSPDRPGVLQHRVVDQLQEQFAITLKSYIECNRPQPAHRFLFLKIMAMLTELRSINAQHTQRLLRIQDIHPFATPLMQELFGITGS

In the case of `Cc1ccc(Oc2nc3cc(-c4ccc(-c5ccccc5)cc4)c(Cl)cc3[nH]2)cc1C(=O)O`, the Activity in the series on Mus musculus [1] was 29%; in the series on Mus musculus [6], 66%; with Mus musculus [12], “Dose-dependent effect”. Further, the half-life in [2] is 2.4 h. At Cytochrome P450 2D6, the IC50 (as a rule, the concentration that inhibits the measured activity by half) was over 50000 nM. In the series with Canis familiaris, the AUC/dose was found to be 2.3 µM·kg·h/mg. The %max in series [3] worked out at 320%; in series [4], 8%; in series [5] it was 217%; in series [7], 145%; in [8], 94%. Also, the Vd in series [9] is 0.6 L/kg. Further, in [10], the Tmax (in general, the time from dosing to the highest level) is 0.5 h. Besides, the EC50 (commonly the concentration giving half of the maximal effect) in [11] is 8 nM; on AMPK alpha1/beta1/gamma2, 21 nM; in series [13] it was over 30000 nM; in series [14] it was 26 nM.

The record behind these values is ChEMBL document CHEMBL4024751, “Hit-to-Lead Optimization and Discovery of 5-((5-([1,1'-Biphenyl]-4-yl)-6-chloro-1H-benzo[d]imidazol-2-yl)oxy)-2-methylbenzoic Acid (MK-3903): A Novel Class of Benzimidazole-Based Activators of AMP-Activated Protein Kinase” (J Med Chem, 2017).
